Source: ChEMBL document CHEMBL4229344 (Eur J Med Chem, 2018)

Legend:
[1] = system: Receptor-type tyrosine-protein kinase FLT3 (Homo sapiens), P36888 [D835H]; assay: Binding affinity to human partial length FLT3 D835H mutant (V592 to Y969 residues) expressed in bacterial expression system assessed as residual binding level at 1 uM by Kinomescan method relative to control
How it was run: (§1)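 Kinome-wide single-concentration binding screen (KINOMEscan) at 1 μM against a panel of 468 purified kinases and mutants. Read-out is relative binding of each kinase compared with control. Selectivity across the panel was summarised as an S(10) score.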

[2] = system: Epidermal growth factor receptor (Homo sapiens), P00533 [UNDEFINED MUTATION]; assay: Binding affinity to human partial length EGFR L747-E749del/A750P mutant expressed in bacterial expression system assessed as residual binding level at 1 uM by Kinomescan method relative to control; how it was run: as §1
[3] = target: Myosin light chain kinase, smooth muscle (Homo sapiens) (UniProt Q15746); assay: Binding affinity to wild-type human full length MYLK (M854 to E1845 residues) expressed in mammalian expression system assessed as residual binding level at 1 uM by Kinomescan method relative to control
How it was run: (§2)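 Single-concentration KINOMEscan (DiscoverX) binding screen at 1 μM against a panel of 468 purified kinases and mutants. The read-out is binding relative to control.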

[4] = target: Dual serine/threonine and tyrosine protein kinase (Homo sapiens) (UniProt Q6XUX3); assay: Binding affinity to wild-type human full length RIPK5 (M1 to T929 residues) expressed in mammalian expression system assessed as residual binding level at 1 uM by Kinomescan method relative to control; how it was run: as §2
[5] = target: Beta-adrenergic receptor kinase 1 (Homo sapiens) (UniProt P25098); assay: Binding affinity to wild-type human full length GRK2 (M1 to L689 residues) expressed in mammalian expression system assessed as residual binding level at 1 uM by Kinomescan method relative to control
How it was run: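 Single-concentration (1 μM) competition-binding screen run by KINOMEscan against a panel of 468 purified kinases and mutants. The read-out is the relative binding activity of the test compound to each kinase.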

[6] = target: Insulin-like growth factor 1 receptor (Homo sapiens) (UniProt P08069); assay: Binding affinity to wild-type human partial length IGF1R (L972 to D1294 residues) expressed in bacterial expression system assessed as residual binding level at 1 uM by Kinomescan method relative to control
[7] = target: Tyrosine-protein kinase Fes/Fps (Homo sapiens) (UniProt P07332); assay: Binding affinity to wild-type human partial length FES (I527 to R822 residues) expressed in bacterial expression system assessed as residual binding level at 1 uM by Kinomescan method relative to control
[8] = target: Protein kinase C iota type (Homo sapiens) (UniProt P41743); assay: Binding affinity to wild-type human partial length PRKCI (H215 to V587 residues) expressed in mammalian expression system assessed as residual binding level at 1 uM by Kinomescan method relative to control
[9] = target: RAF proto-oncogene serine/threonine-protein kinase (Homo sapiens) (UniProt P04049); assay: Binding affinity to wild-type human partial length RAF1 (I330 to T640 residues) expressed in bacterial expression system assessed as residual binding level at 1 uM by Kinomescan method relative to control
[10] = Tmax in Sprague-Dawley rat at 1 mg/kg, iv; format: ADME, organism-based; settings: in vivo
How it was run: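 Male Sprague-Dawley rats, 6–8 weeks old and fasted overnight, dosed IV at 1 mg/kg or PO at 10 mg/kg. Formulation was 5% DMSO/40% PEG400/55% saline (1 mg/mL). Jugular blood collected on heparin from 1 min to 8 h (IV) or 5 min to 24 h (PO). Plasma separated by centrifugation at 2–8 °C and stored at −80 °C.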

[11] = target: Myosin-IIIa (Homo sapiens) (UniProt Q8NEV4); assay: Binding affinity to wild-type human partial length MYO3A (M1 to K338 residues) expressed in bacterial expression system assessed as residual binding level at 1 uM by Kinomescan method relative to control
How it was run: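 Kinome-wide competition binding screen against a panel of 468 purified kinases/mutants, with the test compound at a single concentration of 1 μM. Read-out is the relative binding activity of each kinase in the presence of compound.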

[12] = target: Proto-oncogene tyrosine-protein kinase receptor Ret (Homo sapiens) (UniProt P07949); assay: Binding affinity to wild-type human partial length RET (E713 to D1014 residues) expressed in bacterial expression system assessed as residual binding level at 1 uM by Kinomescan method relative to control
[13] = target: Receptor tyrosine-protein kinase erbB-3 (Homo sapiens) (UniProt P21860); assay: Binding affinity to wild-type human partial length ERBB3 (G684 to A987 residues) expressed in mammalian expression system assessed as residual binding level at 1 uM by Kinomescan method relative to control
[14] = target: Mitogen-activated protein kinase kinase kinase kinase 1 (Homo sapiens) (UniProt Q92918); assay: Binding affinity to wild-type human full length HPK1 (M1 to R799 residues) expressed in bacterial expression system assessed as residual binding level at 1 uM by Kinomescan method relative to control
How it was run: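 KINOMEscan competition binding against 468 purified kinases/mutants, test compound at 1 µM; residual binding relative to control.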

[15] = system: Receptor-type tyrosine-protein kinase FLT3 (Homo sapiens), P36888 [UNDEFINED MUTATION]; assay: Binding affinity to human partial length FLT3 ITD mutant expressed in bacterial expression system assessed as residual binding level at 1 uM by Kinomescan method relative to control; how it was run: as §1
[16] = target: Vascular endothelial growth factor receptor 2 (Homo sapiens) (UniProt P35968); assay: Binding affinity to wild-type human partial length VEGFR2 (R787 to P1253 residues) expressed in mammalian expression system assessed as residual binding level at 1 uM by Kinomescan method relative to control
How it was run: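 KINOMEscan competition binding against a panel of 468 purified kinases/mutants, compound tested at 1 μM; readout is relative binding activity versus control.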

[17] = target: ALK tyrosine kinase receptor (Homo sapiens) (UniProt Q9UM73); assay: Binding affinity to wild-type human partial length ALK (I1088 to E1409 residues) expressed in mammalian expression system assessed as residual binding level at 1 uM by Kinomescan method relative to control; how it was run: as §2
[18] = target: Serine/threonine-protein kinase N2 (Homo sapiens) (UniProt Q16513); assay: Binding affinity to wild-type human partial length PKN2 (E634 to C984 residues) expressed in bacterial expression system assessed as residual binding level at 1 uM by Kinomescan method relative to control
[19] = target: Protein-tyrosine kinase 2-beta (Homo sapiens) (UniProt Q14289); assay: Binding affinity to wild-type human full length PYK2 (M1 to E967 residues) expressed in bacterial expression system assessed as residual binding level at 1 uM by Kinomescan method relative to control; how it was run: as §2
[20] = target: Platelet-derived growth factor receptor alpha (Homo sapiens, UniProt P16234); assay: Inhibition of PDGF-induced PDGFRalpha autophosphorylation at Y754 residue in human NCI-H1703 cells after 2 hrs in presence of PDGF-AA by Western blot analysis; format: cell-based

Proto-oncogene tyrosine-protein kinase receptor Ret (Homo sapiens), sequence (P07949 whole entry, the tested form may be a part): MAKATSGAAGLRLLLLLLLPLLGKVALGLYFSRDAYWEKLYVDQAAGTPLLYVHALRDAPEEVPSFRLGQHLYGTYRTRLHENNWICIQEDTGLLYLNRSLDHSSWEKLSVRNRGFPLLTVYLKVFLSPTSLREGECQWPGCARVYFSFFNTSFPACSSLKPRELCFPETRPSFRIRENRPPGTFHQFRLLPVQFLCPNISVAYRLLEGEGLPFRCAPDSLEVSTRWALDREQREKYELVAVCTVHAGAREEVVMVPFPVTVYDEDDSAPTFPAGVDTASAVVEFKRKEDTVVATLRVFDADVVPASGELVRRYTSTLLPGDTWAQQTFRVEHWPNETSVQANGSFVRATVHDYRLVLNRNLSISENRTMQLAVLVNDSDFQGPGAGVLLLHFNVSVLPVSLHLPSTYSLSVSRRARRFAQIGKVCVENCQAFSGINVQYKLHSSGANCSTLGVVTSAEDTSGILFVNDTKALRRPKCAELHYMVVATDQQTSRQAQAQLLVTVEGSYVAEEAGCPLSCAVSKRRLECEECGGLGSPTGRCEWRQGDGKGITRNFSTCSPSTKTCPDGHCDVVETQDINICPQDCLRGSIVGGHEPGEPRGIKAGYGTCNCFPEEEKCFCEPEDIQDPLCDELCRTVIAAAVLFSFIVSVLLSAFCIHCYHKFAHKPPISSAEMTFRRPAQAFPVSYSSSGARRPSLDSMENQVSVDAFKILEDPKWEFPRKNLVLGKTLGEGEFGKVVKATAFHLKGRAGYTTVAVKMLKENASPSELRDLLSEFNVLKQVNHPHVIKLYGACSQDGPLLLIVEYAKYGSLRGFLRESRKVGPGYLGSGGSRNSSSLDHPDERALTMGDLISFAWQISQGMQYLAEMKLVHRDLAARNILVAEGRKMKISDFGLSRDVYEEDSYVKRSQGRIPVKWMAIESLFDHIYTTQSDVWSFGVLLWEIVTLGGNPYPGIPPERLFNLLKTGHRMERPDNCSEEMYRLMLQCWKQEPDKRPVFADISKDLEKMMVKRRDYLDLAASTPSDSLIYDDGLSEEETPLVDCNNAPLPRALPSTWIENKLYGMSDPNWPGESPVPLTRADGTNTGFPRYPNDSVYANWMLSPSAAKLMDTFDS
Beta-adrenergic receptor kinase 1 (Homo sapiens), sequence (P25098 whole entry, the tested form may be a part): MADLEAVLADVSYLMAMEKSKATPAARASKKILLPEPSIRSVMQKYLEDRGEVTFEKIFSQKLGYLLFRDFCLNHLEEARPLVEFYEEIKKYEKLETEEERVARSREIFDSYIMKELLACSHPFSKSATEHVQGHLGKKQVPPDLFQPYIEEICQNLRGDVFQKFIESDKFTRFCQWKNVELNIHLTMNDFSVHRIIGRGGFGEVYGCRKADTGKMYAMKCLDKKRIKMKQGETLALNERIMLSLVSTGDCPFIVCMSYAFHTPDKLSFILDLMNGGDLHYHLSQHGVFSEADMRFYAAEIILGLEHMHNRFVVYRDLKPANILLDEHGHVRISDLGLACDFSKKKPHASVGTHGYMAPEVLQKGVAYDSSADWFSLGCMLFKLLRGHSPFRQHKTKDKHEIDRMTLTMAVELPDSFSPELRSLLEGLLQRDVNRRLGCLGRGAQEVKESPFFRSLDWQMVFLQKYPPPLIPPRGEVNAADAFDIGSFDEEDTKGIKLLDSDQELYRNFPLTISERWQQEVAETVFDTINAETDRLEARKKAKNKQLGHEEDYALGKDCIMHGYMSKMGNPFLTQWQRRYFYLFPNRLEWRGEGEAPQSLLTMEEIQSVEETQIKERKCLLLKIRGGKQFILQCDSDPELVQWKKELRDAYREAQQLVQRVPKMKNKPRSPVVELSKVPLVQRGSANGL
Protein-tyrosine kinase 2-beta (Homo sapiens), sequence (Q14289 whole entry, looked up, the tested form may be a part): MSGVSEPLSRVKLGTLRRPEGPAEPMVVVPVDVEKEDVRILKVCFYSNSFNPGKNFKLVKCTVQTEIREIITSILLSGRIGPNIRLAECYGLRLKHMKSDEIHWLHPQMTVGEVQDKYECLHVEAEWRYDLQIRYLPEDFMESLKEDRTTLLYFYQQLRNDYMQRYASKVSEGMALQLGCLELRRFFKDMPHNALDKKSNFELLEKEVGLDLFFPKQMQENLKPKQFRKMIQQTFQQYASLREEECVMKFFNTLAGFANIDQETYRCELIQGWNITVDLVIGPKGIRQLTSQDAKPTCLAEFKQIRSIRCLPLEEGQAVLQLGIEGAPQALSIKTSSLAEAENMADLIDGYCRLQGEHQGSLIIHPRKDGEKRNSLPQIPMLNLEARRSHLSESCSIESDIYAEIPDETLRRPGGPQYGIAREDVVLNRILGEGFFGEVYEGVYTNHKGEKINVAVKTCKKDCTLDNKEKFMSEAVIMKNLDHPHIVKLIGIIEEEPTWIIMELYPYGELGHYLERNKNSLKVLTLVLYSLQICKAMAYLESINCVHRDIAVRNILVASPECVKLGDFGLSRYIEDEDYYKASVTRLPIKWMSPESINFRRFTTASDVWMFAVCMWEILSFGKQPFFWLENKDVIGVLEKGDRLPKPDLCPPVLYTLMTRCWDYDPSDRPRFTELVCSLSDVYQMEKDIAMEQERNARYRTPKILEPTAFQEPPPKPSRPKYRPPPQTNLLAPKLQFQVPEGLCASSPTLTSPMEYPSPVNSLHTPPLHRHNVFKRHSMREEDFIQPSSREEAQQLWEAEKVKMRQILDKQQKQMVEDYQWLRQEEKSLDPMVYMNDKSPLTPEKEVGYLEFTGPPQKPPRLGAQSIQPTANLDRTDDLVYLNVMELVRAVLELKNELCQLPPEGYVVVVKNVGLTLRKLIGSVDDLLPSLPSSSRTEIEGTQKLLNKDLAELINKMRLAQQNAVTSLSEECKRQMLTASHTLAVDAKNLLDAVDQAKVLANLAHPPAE
Receptor tyrosine-protein kinase erbB-3 (Homo sapiens), sequence (P21860 whole entry, the tested form may be a part): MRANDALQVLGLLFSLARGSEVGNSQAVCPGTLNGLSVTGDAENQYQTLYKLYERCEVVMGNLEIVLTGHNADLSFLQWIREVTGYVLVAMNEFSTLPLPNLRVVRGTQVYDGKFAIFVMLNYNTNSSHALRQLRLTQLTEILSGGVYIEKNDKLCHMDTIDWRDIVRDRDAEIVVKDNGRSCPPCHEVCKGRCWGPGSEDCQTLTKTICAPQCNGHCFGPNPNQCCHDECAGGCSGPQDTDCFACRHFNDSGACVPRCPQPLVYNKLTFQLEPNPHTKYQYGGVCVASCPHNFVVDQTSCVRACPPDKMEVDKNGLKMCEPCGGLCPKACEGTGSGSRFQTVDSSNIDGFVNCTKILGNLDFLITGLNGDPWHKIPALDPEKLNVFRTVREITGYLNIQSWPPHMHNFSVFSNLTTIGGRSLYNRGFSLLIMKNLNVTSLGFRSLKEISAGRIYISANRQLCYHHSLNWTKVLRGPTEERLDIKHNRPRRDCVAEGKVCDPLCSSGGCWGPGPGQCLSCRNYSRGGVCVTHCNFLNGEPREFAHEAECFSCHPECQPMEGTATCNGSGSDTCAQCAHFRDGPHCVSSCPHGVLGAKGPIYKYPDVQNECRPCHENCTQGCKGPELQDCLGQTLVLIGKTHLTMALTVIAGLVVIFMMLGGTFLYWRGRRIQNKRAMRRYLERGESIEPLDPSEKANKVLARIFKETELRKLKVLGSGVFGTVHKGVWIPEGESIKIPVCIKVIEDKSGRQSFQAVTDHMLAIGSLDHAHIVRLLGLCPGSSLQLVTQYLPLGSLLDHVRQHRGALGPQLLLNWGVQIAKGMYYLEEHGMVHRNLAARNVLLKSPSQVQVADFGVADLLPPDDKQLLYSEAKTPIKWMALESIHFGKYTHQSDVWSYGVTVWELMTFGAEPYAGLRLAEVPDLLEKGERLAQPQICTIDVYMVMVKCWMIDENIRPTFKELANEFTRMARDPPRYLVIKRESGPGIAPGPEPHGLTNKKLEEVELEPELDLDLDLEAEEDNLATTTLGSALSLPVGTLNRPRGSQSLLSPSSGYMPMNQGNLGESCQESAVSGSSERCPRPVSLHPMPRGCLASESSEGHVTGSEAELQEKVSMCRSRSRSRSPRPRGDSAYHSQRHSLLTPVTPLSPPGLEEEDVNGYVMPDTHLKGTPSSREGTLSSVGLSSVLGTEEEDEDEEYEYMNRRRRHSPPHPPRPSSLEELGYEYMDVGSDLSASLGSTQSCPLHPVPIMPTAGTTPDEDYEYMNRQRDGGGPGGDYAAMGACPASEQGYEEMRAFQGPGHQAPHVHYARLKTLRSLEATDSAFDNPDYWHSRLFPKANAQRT
Mitogen-activated protein kinase kinase kinase kinase 1 (Homo sapiens), sequence (Q92918 whole entry, looked up, the tested form may be a part): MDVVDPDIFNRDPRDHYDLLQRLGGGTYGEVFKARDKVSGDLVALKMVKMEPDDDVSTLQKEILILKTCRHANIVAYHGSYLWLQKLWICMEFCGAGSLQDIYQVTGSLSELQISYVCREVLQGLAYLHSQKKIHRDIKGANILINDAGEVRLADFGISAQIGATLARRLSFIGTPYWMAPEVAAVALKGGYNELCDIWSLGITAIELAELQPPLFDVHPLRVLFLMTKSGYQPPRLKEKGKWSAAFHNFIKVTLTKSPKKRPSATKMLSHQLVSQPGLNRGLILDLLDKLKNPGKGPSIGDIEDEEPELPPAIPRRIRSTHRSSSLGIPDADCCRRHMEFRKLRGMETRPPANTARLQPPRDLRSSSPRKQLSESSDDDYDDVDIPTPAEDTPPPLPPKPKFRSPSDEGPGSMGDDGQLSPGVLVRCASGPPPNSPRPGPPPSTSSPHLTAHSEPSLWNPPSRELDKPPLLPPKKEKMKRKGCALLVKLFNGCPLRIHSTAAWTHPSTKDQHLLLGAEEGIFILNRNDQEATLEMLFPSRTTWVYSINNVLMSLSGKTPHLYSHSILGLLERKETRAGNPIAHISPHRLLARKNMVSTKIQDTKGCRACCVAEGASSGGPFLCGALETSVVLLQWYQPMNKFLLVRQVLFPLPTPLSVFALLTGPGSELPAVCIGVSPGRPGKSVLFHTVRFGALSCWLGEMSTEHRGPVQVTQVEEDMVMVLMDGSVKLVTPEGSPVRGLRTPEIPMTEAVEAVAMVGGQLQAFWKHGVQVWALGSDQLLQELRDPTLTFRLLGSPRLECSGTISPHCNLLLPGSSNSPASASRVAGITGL

Cc1ccc(NC(=O)c2ccc(CN(CCN(C)C)C(=O)c3cccnc3)cc2)cc1Nc1nccc(-c2cccnc2)n1
Activity [1]: 100%
Activity [2]: 77%
Activity [3]: 100%
Activity [4]: 81%
Activity [5]: 100%
Activity [6]: 95%
Activity [7]: 85%
Activity [8]: 100%
Activity [9]: 100%
Tmax [10]: 1.02 min
Activity [11]: 92%
Activity [12]: 80%
Activity [13]: 95%
Activity [14]: 94%
Activity [15]: 81%
Activity [16]: 92%
Activity [17]: 100%
Activity [18]: 96%
Activity [19]: 99%
inhibition [20]: Dose-dependent effect
